Experimental data as given in ChEMBL document CHEMBL1153946, “Oxadiazole-diarylpyrazole 4-carboxamides as cannabinoid CB1 receptor ligands” (Bioorg Med Chem Lett, 2009).

Experiments:
[1] = molecular target: Cannabinoid receptor 1 (Rattus norvegicus, UniProt P20272); assay: Displacement of [3H]CP-55940 from cannabinoid CB1 receptor in Sprague-Dawley rat cerebellar membrane by liquid scintillation spectrometry; parameters: species or system Cerebellum
In short: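 Membranes from cerebella of male Sprague-Dawley rats (200–300 g), homogenized in TME (50 mM Tris-HCl, 1 mM EDTA, 3 mM MgCl₂, pH 7.4), spun 48,000g 30 min at 4 °C, resuspended, stored at −70 °C. Incubated 1 h at 30 °C with radioligand in TME plus 0.5% fatty-acid-free BSA. Filtered on PEI-soaked GF/B and washed; IC50 by nonlinear regression.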

[2] = test system: CHO-K1; assay: Selectivity ratio of IC50 for human recombinant cannabinoid CB2 receptor expressed in CHOK1 cells to IC50 for cannabinoid CB1 receptor in Sprague-Dawley rat cerebellar membrane
[3] = molecular target: Cannabinoid receptor 2 (Homo sapiens, UniProt P34972); assay: Displacement of [3H]WIN-55212-2 from human recombinant cannabinoid CB2 receptor expressed in CHOK1 cells by liquid scintillation spectrometry; format: cell-based, CHO-K1
In short: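 CHO K-1 cells transfected with human CB2; membranes prepared as for brain tissue. Competition with 3 nM [3H]WIN55,212-2 in TME buffer (pH 7.4) with 0.5% fatty-acid-free BSA, 1 h at 30 °C. Filtered on 0.1% PEI-soaked GF/B, washed five times with ice-cold buffer plus 0.1% BSA, and counted by scintillation. IC50 by nonlinear regression.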

Chain of Cannabinoid receptor 1 (P20272 whole entry): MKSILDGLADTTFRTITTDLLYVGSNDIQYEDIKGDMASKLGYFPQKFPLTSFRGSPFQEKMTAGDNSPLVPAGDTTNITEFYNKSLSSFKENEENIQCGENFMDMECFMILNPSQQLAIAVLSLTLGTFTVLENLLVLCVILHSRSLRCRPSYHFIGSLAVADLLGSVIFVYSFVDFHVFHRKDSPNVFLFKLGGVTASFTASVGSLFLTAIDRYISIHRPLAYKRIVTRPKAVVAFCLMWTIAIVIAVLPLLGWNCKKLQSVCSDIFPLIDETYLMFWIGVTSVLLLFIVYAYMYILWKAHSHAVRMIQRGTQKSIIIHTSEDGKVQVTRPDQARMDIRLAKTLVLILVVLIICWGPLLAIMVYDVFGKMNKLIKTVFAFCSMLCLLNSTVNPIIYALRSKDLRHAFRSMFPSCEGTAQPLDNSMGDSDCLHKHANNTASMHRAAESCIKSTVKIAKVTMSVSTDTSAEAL
Chain of Cannabinoid receptor 2 (P34972 whole entry): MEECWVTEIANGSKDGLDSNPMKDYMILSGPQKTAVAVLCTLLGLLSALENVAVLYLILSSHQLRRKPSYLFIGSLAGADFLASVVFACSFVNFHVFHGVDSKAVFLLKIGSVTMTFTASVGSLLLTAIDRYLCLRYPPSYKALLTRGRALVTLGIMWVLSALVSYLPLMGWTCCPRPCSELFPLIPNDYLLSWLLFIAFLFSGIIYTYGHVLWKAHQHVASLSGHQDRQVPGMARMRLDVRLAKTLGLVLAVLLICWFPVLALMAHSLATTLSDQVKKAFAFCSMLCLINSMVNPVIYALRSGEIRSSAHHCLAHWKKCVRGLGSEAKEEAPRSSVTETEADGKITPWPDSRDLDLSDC

Structure (SMILES)	IC50 [1]	Ratio IC50 [2]	IC50 [3]
CCCCNC(=O)c1c(-c2nnc(C(C)(C)C)o2)nn(-c2ccc(Cl)cc2Cl)c1-c1ccc(Cl)cc1	17.8 nM	–	–
CC(C)NC(=O)c1c(-c2nnc(C(C)(C)C)o2)nn(-c2ccc(Cl)cc2Cl)c1-c1ccc(Cl)cc1	9.31 nM	–	–
CC(C)(C)c1nnc(-c2nn(-c3ccc(Cl)cc3Cl)c(-c3ccc(Br)cc3)c2C(=O)Nc2ccccn2)o1	1.46 nM	256	374 nM
CC(C)(C)c1nnc(-c2nn(-c3ccc(Cl)cc3Cl)c(-c3ccc(Br)cc3)c2C(=O)Nc2ccccc2)o1	1.35 nM	286	386 nM
CC(C)(C)c1nnc(-c2nn(-c3ccc(Cl)cc3Cl)c(-c3ccc(Cl)cc3)c2C(=O)N2CCCC2)o1	93.4 nM	–	–
CNC(=O)c1c(-c2nnc(C(C)(C)C)o2)nn(-c2ccc(Cl)cc2Cl)c1-c1ccc(Cl)cc1	18.3 nM	–	–
CCCNC(=O)c1c(-c2nnc(C(C)(C)C)o2)nn(-c2ccc(Cl)cc2Cl)c1-c1ccc(Cl)cc1	5.72 nM	–	–
O=C(Nc1ccccc1)c1c(-c2nnc(C3(c4ccc(Cl)cc4)CC3)o2)nn(-c2ccc(Cl)cc2Cl)c1-c1ccc(Br)cc1	1.96 nM	> 5100	> 10000 nM
CC(C)(C)c1nnc(-c2nn(-c3ccc(Cl)cc3Cl)c(-c3ccc(Cl)cc3)c2C(=O)NN2CCCCC2)o1	17.2 nM	–	–
CC(C)(C)c1nnc(-c2nn(-c3ccc(Cl)cc3Cl)c(-c3ccc(Cl)cc3)c2C(N)=O)o1	23.8 nM	–	–
CC(C)(C)c1nnc(-c2nn(-c3ccc(Cl)cc3Cl)c(-c3ccc(Cl)cc3)c2C(=O)Nc2ccccn2)o1	1.47 nM	433	636 nM
CC(=O)CNC(=O)c1c(-c2nnc(C(C)(C)C)o2)nn(-c2ccc(Cl)cc2Cl)c1-c1ccc(Cl)cc1	3.51 nM	–	–
CCN(C)C(=O)c1c(-c2nnc(C(C)(C)C)o2)nn(-c2ccc(Cl)cc2Cl)c1-c1ccc(Cl)cc1	11.5 nM	–	–
CCN(CC)C(=O)c1c(-c2nnc(C(C)(C)C)o2)nn(-c2ccc(Cl)cc2Cl)c1-c1ccc(Cl)cc1	62.1 nM	–	–
CC(C)(C)c1nnc(-c2nn(-c3ccc(Cl)cc3Cl)c(-c3ccc(Cl)cc3)c2C(=O)Nc2ccccc2)o1	1.66 nM	445	738 nM
CC(C)(C)c1nnc(-c2nn(-c3ccc(Cl)cc3Cl)c(-c3ccc(Cl)cc3)c2C(=O)NC2CC2)o1	3.27 nM	–	–
CC(C)(C)c1nnc(-c2nn(-c3ccc(Cl)cc3Cl)c(-c3ccc(Cl)cc3)c2C(=O)NC2CCCC2)o1	7.25 nM	–	–
CN(C)C(=O)c1c(-c2nnc(C(C)(C)C)o2)nn(-c2ccc(Cl)cc2Cl)c1-c1ccc(Cl)cc1	13.4 nM	–	–
CCNC(=O)c1c(-c2nnc(C(C)(C)C)o2)nn(-c2ccc(Cl)cc2Cl)c1-c1ccc(Cl)cc1	12.7 nM	–	–
